{"data": "Published values pooled from the literature", "target": "Phosphorylase b kinase gamma catalytic chain, skeletal muscle/heart isoform (PHKG1, Homo sapiens, UniProt Q16816)"}
{"SMILES": "CC(=O)Nc1c(C(C)=O)c(=O)n(C)c2nc(-c3ccc(Cl)cc3Cl)c(-c3ccc(Cl)cc3)cc12", "read-out": "cell-free assay", "method": "competition with immobilised ligand", "tested at": "1 µM", "quantity": "remaining binding", "result": "100%"}
{"SMILES": "O=C(Nc1cnn(-c2csc(C(=O)NC3COC3)c2)c1)Nc1c(F)cccc1Cl", "read-out": "enzyme activity", "action": "inhibitor", "tested at": "5 µM", "quantity": "remaining activity", "result": "91.2%"}
{"SMILES": "Cn1c(=O)n(-c2ccc(C(C)(C)C#N)cc2)c2c3cc(-c4cnc5ccccc5c4)ccc3ncc21", "read-out": "enzyme activity", "action": "inhibitor", "tested at": "10 µM", "quantity": "remaining activity", "result": "95%"}
{"SMILES": "CS(=O)(=O)N1CCCC(NC(=O)[C@H](CCC2CCCCC2)NC(=O)c2ccc(CNc3ncnc4c3nnn4-c3ccccc3)cc2)C1 (some centres unmarked)", "read-out": "cell-free assay", "method": "competition with immobilised ligand", "tested at": "0.1 µM", "quantity": "remaining binding", "result": "87%"}
{"SMILES": "Cc1sc(C(=O)NC2COC2)cc1-n1cc(NC(=O)Nc2c(F)cccc2Cl)cn1", "read-out": "enzyme activity", "action": "inhibitor", "tested at": "10 µM", "quantity": "remaining activity", "result": "84%"}
{"SMILES": "CC/C(=N\\NC(=O)NCc1cccc(O)c1)c1ccc(O)c(C)c1O", "read-out": "enzyme activity", "action": "inhibitor", "tested at": "0.1 µM", "quantity": "inhibition", "result": "-1.8%"}
{"SMILES": "CC(C)(O)[C@H]1CC[C@H](Nc2ccc3ncc(-c4cccc(C(F)(F)F)c4)n3n2)CC1", "read-out": "enzyme activity", "action": "inhibitor", "tested at": "1 µM", "quantity": "remaining activity", "result": "84.1%"}
{"SMILES": "CNCc1ccccc1-c1csc([C@H](C)Nc2nc(C)nc3cc(OC)c(OC)cc23)c1", "read-out": "cell-free assay", "method": "competition with immobilised ligand", "tested at": "1 µM", "quantity": "remaining binding", "result": "87%"}
{"SMILES": "COc1cc2ncnc(Nc3ccc(Oc4ccccc4)c(C)c3C)c2cc1OC", "read-out": "enzyme activity", "action": "inhibitor", "tested at": "1 µM", "quantity": "inhibition", "result": "2%"}
{"SMILES": "O=C1Nc2ccc(Cl)cc2C1=Cc1cc(Cl)c(O)c(Cl)c1", "read-out": "cell-free assay", "tested at": "0.5 µM", "quantity": "remaining signal", "result": "86.4%"}
{"SMILES": "CN1CC(Oc2cnc(C#N)cc2-c2ccn3nc(NC(=O)C4CC4)cc3c2)C1", "read-out": "enzyme activity", "action": "inhibitor", "tested at": "1 µM", "quantity": "inhibition", "result": "8%"}
{"SMILES": "Cc1ccc(C(=O)NCc2ccsc2)cc1C#Cc1cn(C(C)C)c2ncnc(N)c12", "read-out": "enzyme activity", "action": "inhibitor", "tested at": "1 µM", "quantity": "activity vs control", "result": "107%"}
{"SMILES": "c1ccc(CNc2nc(N3CCOc4ccccc43)nc3c2CCCC3)cc1", "read-out": "target engagement in cells", "action": "inhibitor", "method": "chemoproteomics", "tested at": "20 mM", "quantity": "inhibition", "result": "2%"}
{"SMILES": "Cc1c(C(=O)O)cc(-c2ccc(C3CCNCC3)cc2)c2ccc(-c3ccc(C(F)(F)F)cc3)cc12", "read-out": "cell-free assay", "method": "competition with immobilised ligand", "tested at": "1 µM", "quantity": "remaining binding", "result": "100%"}
{"SMILES": "Nc1nc(Nc2ccccc2)sc1C(=O)c1c(F)cccc1F", "read-out": "enzyme activity", "action": "inhibitor", "tested at": "10 µM", "quantity": "remaining activity", "result": "88%"}
{"SMILES": "N[C@@H]1CCN(c2nccc(-c3cnn4ncccc34)n2)C1", "read-out": "binding", "tested at": "1 µM", "quantity": "remaining binding", "result": "100%"}
{"SMILES": "NS(=O)(=O)c1cc(NC(=O)Cc2ccccc2)ccc1Oc1cccc(Cl)c1", "read-out": "cell-free assay", "method": "competition with immobilised ligand", "tested at": "1 µM", "quantity": "remaining binding", "result": "87%"}
{"SMILES": "CC(C)(C)c1nc(-c2cccc(NS(=O)(=O)c3c(F)cccc3F)c2F)c(-c2ccnc(N)n2)s1", "read-out": "enzyme activity", "action": "inhibitor", "method": "radiometric", "tested at": "1 µM", "quantity": "remaining activity", "result": "97%"}
{"SMILES": "CNC(=O)c1ccc(Nc2ncc(C(F)(F)F)c(NCc3nccnc3N(C)S(C)(=O)=O)n2)cc1", "read-out": "cell-free assay", "method": "competition with immobilised ligand", "tested at": "0.1 µM", "quantity": "remaining binding", "result": "100%"}
{"SMILES": "O=C1NC(=O)c2cc(Nc3ccc(F)cc3)c(Nc3ccc(F)cc3)cc21", "read-out": "cell-free assay", "tested at": "0.5 µM", "quantity": "remaining signal", "result": "94.8%"}
